A selection: hits, their analogues and other compounds. The true share with any hit is near 1.6%.
TDP2 inh: human TDP2 enzyme inhibitors, primary screen, biochemical, epi absorbance, recombinant enzyme. Tyrosyl-DNA phosphodiesterase 2 (Homo sapiens), O95551. T5PNP hydrolysis, p-nitrophenol absorbance 415 nm. inhibition, % at 12.8 µM. 370,000 compounds, 0.34% hits. AID 720702, 2013;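 active = inhibition above the mean of all tested compounds plus 3 SD, set per campaign, cut at about 25% in these data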;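 note: 0% = DMSO with enzyme and 100% = buffer with substrate but no TDP2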
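Read-out basis: percent inhibition. System: recombinant human TDP2. Buffer or medium: Mg2+-containing Tris-HCl buffer, pH 7.5. Repeats: single replicate. Timing: reaction 2 h, 37 °C. Benchmarks: high control without enzyme, low control DMSO plus TDP2. Probe or stimulus: 5 mM T5PNP. Doses: 12.8 µM only. Measured by: epi absorbance of p-nitrophenol freed from T5PNP by hydrolysis.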
PAD4 inh: human PAD4 inhibitors, primary screen, biochemical, fluorescence polarization, 1536-well format; recombinant PAD4, RCA probe fluorescence polarization; AID 485272, 2010; inhibition, % at 6.36 µM; 330,000 compounds, 0.41% hits;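 active = percent inhibition above a cutoff equal to the mean of all tested compounds plus 3 SD, cut at about 15% in these data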;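 note: 0% = PAD4 with RCA probe and DMSO and 100% = probe without PAD4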
GSTO1 counter: inhibitors of recombinant GSTO1, primary screen, counter-screen for RBBP9 inhibitor project, biochemical, fluorescence polarization; activity-based probe fluorescence polarization; 300,000 compounds, 1.1% hits; Glutathione S-transferase omega-1 (Homo sapiens), P78417; inhibition, % at 5.96 µM;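 active = inhibition above the campaign mean inhibition plus 3 SD, cut at about 35% in these data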;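 note: 0% = GSTO1-1 with DMSO and 100% = wells lacking GSTO1-1 enzyme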
Target sequence (P78417 whole entry, looked up): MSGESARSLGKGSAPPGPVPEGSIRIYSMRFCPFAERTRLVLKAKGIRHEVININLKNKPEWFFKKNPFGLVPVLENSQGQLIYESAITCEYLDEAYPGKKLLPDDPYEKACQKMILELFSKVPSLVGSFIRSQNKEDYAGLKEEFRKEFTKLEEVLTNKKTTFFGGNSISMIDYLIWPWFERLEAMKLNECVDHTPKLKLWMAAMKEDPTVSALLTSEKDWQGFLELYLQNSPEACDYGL
UCH37 inh: inhibitors of human UCH37 deubiquitinase, primary screen, biochemical, Ub-AMC cleavage, fluorescence; purified proteasome/UCH37; inhibition, % (no concentration beside the values); 330,000 compounds, 0.33% hits;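 active = mean inhibition over replicate wells above about 20%, limit read from the data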;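 note: 0% = compound-free wells with enzyme and 100% = wells lacking proteasome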
Target sequence (Q9Y5K5 whole entry, looked up): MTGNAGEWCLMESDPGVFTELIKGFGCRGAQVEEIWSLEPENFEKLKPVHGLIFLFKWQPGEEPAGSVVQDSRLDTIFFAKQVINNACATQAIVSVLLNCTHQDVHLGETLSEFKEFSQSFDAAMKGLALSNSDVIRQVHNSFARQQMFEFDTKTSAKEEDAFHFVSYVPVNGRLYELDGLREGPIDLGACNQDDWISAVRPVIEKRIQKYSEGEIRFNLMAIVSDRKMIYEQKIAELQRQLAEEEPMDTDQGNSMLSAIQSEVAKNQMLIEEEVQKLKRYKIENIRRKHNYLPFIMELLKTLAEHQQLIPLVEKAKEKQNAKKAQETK
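Reagent: Ub-AMC substrate; assay system: Proteasome-associated human UCH37 deubiquitinase; controls: no-proteasome and no-compound wells; read-out: % inhibition of Ub-AMC cleavage fluorescence; timing: 30 min preincubation with enzyme, 25 min cleavage at room temperature; signal: AMC fluorescence from Ub-AMC cleavage, excitation 355 nm, emission 460 nm; buffer or medium: Tris-HCl pH 7.4 plus ovalbumin, ATP-MgCl2, DTT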
HKDC1 inh: HKDC1 hexokinase inhibitors, primary screen, biochemical, fluorescence, uHTS; Q2TB90; recombinant HKDC1, G6PDH/diaphorase resazurin coupled fluorescence; inhibition, % at 20 µM; 340,000 compounds, 0.16% hits;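 active = inhibition above about 35% when tested at 20 µM, limit read from the data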;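 note: plate controls were DMSO wells with enzyme for no effect and DMSO wells lacking enzyme for full effect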
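Material: recombinant HKDC1 hexokinase; Amount: HKDC1 at 5 µg/mL; Medium: Tris pH 8.0 buffer with MgCl2, Tween-20, BSA, BME; Schedule: 90 min reaction incubation at room temperature, dark; Technique: coupled resazurin fluorescence, excitation 525 nm, emission 613 nm.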
CTSL1 counter: Fasciola hepatica cathepsin L1 inhibitors, primary screen, counter-screen for PFM18AAP inhibitor project, biochemical, QFRET, fluorogenic peptide substrate. recombinant F. hepatica cathepsin L1, Z-Leu-Arg-MCA fluorescence. inhibition, % at 5.96 µM. 300,000 compounds, 0.49% hits. AID 1906, 2009;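 active = inhibition above the mean of all tested compounds plus 3 SD, set per screening campaign, cut at about 17% in these data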;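 note: 0% = plate median of test compound wells and 100% = 1 µM Z-Phe-Ala-diazomethylketone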
TDP2 confirm: human TDP2 enzyme inhibitors, retest, confirmation, biochemical, epi absorbance, recombinant enzyme | shares compounds with TDP2 inh | absorbance read-out | inhibition, % at 12.8 µM | 1,100 compounds, 22% hits | AID 743263, 2014; in the data active = inhibition above about 25%;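 note: 0% = vehicle with enzyme and 100% = no enzyme buffer only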
* marks the source's active call; other numbers are inactive results; · = no result given.

SMILES	TDP2 inh	PAD4 inh	GSTO1 counter	UCH37 inh	HKDC1 inh	CTSL1 counter	TDP2 confirm
C=CCNc1nc(C(=O)OCC(=O)c2ccc(Cl)cc2)cs1	24.6*	-11.6	4.5	0.3	6.9	-7.5	-6.3
COc1cccc(N(CC(=O)NC2CCCCC2)C(=O)CCC(=O)Nc2nccs2)c1	28.7*	-2.4	4.0	1.6	-6.3	-1.5	4.2
Cc1[nH]c2ccccc2c1C=NNC(=O)Cc1cccs1	·	·	·	6.4	·	·	·
Cc1cc(C)cc(Oc2ccccc2C=NO)c1	·	·	·	5.1	·	·	·
O=C(O)COc1cnc2ccccc2n1	-3.8	-3.7	-4.0	-38.0	-6.9	-3.3	·
CN(C)C(=O)c1cccc(-c2cnc3c(NC=O)cc(-c4ccccc4N(C)C)cn23)c1	28.8*	·	·	·	·	·	17.2
CCOC(=O)C1CCN(S(=O)(=O)c2cc(C(=O)N3CCCCC3)ccc2OC)CC1	25.1*	2.8	-0.9	5.0	-4.7	-2.8	-0.6
Nc1nonc1-n1nnc(C(=O)NN=Cc2ccccc2Cl)c1CN1CCOCC1	·	·	·	1.6	·	·	·
O=C(NCC(c1ccco1)N1CCOCC1)c1c(F)cccc1F (centres undefined)	24.9*	2.1	-8.1	0.8	1.5	2.5	-2.5
Clc1ccc(C2=NNC(=NCc3ccccc3)SC2)cc1	-15.8	-11.3	4.2	2.5	-7.9	6.5	·
NC(=O)C1CCN(C2=C(NS(=O)(=O)c3ccc(Br)cc3)C(=O)c3ccccc3C2=O)CC1	38.4*	-14.4	34.8*	21.2*	18.6	-2.4	9.0
COC1=CC(=O)c2nc(Cl)ccc2C1=O	84.8*	·	·	·	·	·	78.2*
COc1cc(Br)c(C2C(C#N)=C(N)Oc3n[nH]c(-c4cccnc4)c32)cc1OC (centres undefined)	43.4*	-7.8	13.8	5.8	8.7	-2.8	16.5
CCOC(=O)N1CCN(C2=C(NS(=O)(=O)c3ccccc3)C(=O)c3ccccc3C2=O)CC1	64.3*	-6.7	11.8	8.0	16.9	-2.8	11.1
CCc1nnc(NN=Cc2cccs2)n1N	·	·	·	10.2	·	·	·
C=C(C)c1cccc(C(C)(C)NC(=O)Nc2cccnc2)c1	-1.8	0.7	-1.0	4.6	-4.2	-2.3	·
COc1ccccc1C=NN1CCN(c2ccc(Cl)cc2)CC1	·	·	·	5.8	·	·	·
CCOc1ccc2nc(/N=C/c3c(C)[nH]n(-c4ccccc4)c3=O)sc2c1	34.7*	-6.2	7.9	·	3.5	-1.8	10.2
Cc1nn(-c2ccccc2)c(Cl)c1C1C(C#N)=C(N)Oc2c1c(C)nn2-c1ccccc1 (centres undefined)	27.1*	-14.1	20.9	4.3	-4.1	1.9	9.3
Cc1ccc(C(=O)N/C(=C\c2ccc(-c3ccccc3[N+](=O)[O-])o2)C(=O)NCCN(C)C)cc1	24.6*	-12.7	25.4	12.3	7.2	3.9	18.7
CCCN1C=CC(=C/C=C(\C#N)C(=O)OCC)C=C1	·	-1.4	7.0	·	·	14.7	·
CC1=NN(CCC#N)C(=O)/C1=C/c1ccc(N(C)C)cc1	41.8*	-20.8	23.1	12.3	-0.4	0.3	-4.5
CC1(N2CCCCC2)C(=O)c2ccccc2C1=O	61.6*	0.3	-0.6	0.8	0.8	-0.6	1.8
COc1cc(C=NNc2ccccc2[N+](=O)[O-])cc(OC)c1O	·	·	·	6.0	·	·	·
COc1cc2c(c(OC)c1O)C(=O)CO2	24.8*	2.2	16.9	5.3	14.2	2.6	-4.4
SMILES	TDP2 inh	PAD4 inh	GSTO1 counter	UCH37 inh	HKDC1 inh	CTSL1 counter	TDP2 confirm
COC(=O)CCC(=O)OC1(C)C(=O)C=C2C=C(C3CC3)N(C(CO)CO)C=C2C1=O (centres undefined)	29.9*	-5.0	23.0	3.4	17.3	4.4	13.6
Cc1cccc(N(CC(=O)NN=Cc2ccccc2C(=O)O)S(C)(=O)=O)c1C	·	·	·	2.9	·	·	·
Cc1cc(C)n(N=Cc2cc(Cl)cc(Cl)c2O)c(=O)c1	·	·	·	-15.6	·	·	·
O=C(NC1CCCC1)C(c1ccc(N2CCOCC2)cc1)N(Cc1ccccc1)C(=O)c1ccco1 (centres undefined)	32.2*	-0.1	-1.1	-1.7	-10.2	-6.4	-7.2
CCOc1ccc(Cl)cc1C=NNC(=O)c1ccccc1	·	·	·	-1.7	·	·	·
Cc1cc(C)cc(NC(=S)Nc2cccc3cnccc23)c1	8.6	·	·	4.0	5.1	·	·
CCCCNc1nnc(Cc2ccc(Cl)cc2)c(=O)[nH]1	28.2*	·	·	4.8	2.9	·	0.1
CCC(CO)Oc1cc(NC(=O)c2ccc(N)cc2)c2ncn(C(C)C)c2c1 (centres undefined)	36.9*	3.0	·	3.6	30.7	·	34.3*
Cc1ccc(CN2CCC(N3CC(C)OC(C)C3)CC2)cc1 (centres undefined)	24.7*	·	·	2.3	-7.5	·	4.0
CCCCCC(=O)Nc1cc(S(=O)(=O)N2CCCCC2)ccc1N1CCCCC1	-1.3	·	·	-4.0	1.2	·	·
O=C(/C=C/c1cccc([N+](=O)[O-])c1)NCCN1C(=O)S/C(=C\c2cccnc2)C1=O	24.6*	-1.4	3.0	8.4	12.8	-1.0	-2.9
Cc1cccc(NC(=O)CSc2nnc(-c3ccco3)c(-c3ccco3)n2)c1	2.0	·	·	12.6	9.5	·	·
O=C(O)CNC(=S)NCc1ccccc1	9.0	-3.8	-3.9	·	-2.5	-1.4	·
COc1cc(C=NNC(=O)c2cc3ccccc3cc2O)ccc1OCCN1CCCCC1	·	·	·	9.6	·	·	·
Cn1ccc2c(N3c4ccccc4CCc4ccccc43)cc3c(c21)C1CCC3O1 (centres undefined)	28.2*	·	·	·	·	·	3.0
CN1C(=O)NC(c2ccccc2[N+](=O)[O-])C2=C1CC(C)(C)CC2=O (centres undefined)	30.6*	-14.3	31.4	5.6	2.5	-2.1	12.7
